Screens deposited in PubChem by The Scripps Research Institute Molecular Screening Center.
GalR3 antagonist – human GalR3 antagonism | HEK293 GalR3-CNG cAMP membrane potential fluorescence; galR3 body fused to GalR1 C-terminus | O60755 | actives 0.44% (n = 360,000) | AID 651719 | inhibition, % at 3 µM;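 active = inhibition above the screen-wide average plus 3 SD, cut at about 13% in these data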;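 note: forskolin and galanin both at EC90 stimulate the cells; cAMP rise reported by CNG channel membrane potential dye signal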
Target sequence (O60755 1-299 limits assumed): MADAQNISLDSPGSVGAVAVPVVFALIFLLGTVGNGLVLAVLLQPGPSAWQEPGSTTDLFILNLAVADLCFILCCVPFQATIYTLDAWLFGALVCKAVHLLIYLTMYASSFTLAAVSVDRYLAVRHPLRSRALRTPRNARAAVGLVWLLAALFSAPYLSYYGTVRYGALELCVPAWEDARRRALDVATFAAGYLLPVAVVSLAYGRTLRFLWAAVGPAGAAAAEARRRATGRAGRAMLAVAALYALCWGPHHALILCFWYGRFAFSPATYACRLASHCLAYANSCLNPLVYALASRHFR
OX1R antag-1 – antagonists of human orexin 1 receptor (OX1R) | O43613 | OX1R-expressing cells, FRET antagonist read-out | inhibition, % at 6.6 µM | actives 1.8% (n = 330,000) | AID 485270; in the data active = inhibition mostly above about 38%, no sharp cut-off; inactive = mostly below about 40%
CHO parental Ca – signal in parental CHO cells, OX1R antagonist counter-screen | parental CHO-K1, ATP-induced calcium, Fluo-8 fluorescence | inhibition, % at 5.6 µM | actives 0.63% (n = 330,000) | AID 463079;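 active = inhibition above that plate's mean sample inhibition plus 3 SD, cut at about 26% in these data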
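Assay system: parental CHO cells; Read-out basis: percent inhibition of ATP-evoked calcium rise, normalized to controls; Benchmarks: ATP and no-ATP DMSO wells; Compound dosing: single nominal dose of 5.6 µM per compound; Signal: Fluo-8 calcium dye fluorescence; Also added: ATP as calcium-mobilizing challenge; Repeats: singlicate.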
TAAR1 antagonist – human TAAR1 antagonism; Q96RJ0; CHO RD-HGA16 TAAR1, Fluo-8 calcium fluorescence, antagonist; inhibition, % at 3 µM; actives 1.5% (n = 360,000); AID 624466;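 active = inhibition above a per-plate cutoff, the mean inhibition of test compounds on that plate plus 3 SD, cut at about 49% in these data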
Target sequence (Q96RJ0 whole entry, looked up): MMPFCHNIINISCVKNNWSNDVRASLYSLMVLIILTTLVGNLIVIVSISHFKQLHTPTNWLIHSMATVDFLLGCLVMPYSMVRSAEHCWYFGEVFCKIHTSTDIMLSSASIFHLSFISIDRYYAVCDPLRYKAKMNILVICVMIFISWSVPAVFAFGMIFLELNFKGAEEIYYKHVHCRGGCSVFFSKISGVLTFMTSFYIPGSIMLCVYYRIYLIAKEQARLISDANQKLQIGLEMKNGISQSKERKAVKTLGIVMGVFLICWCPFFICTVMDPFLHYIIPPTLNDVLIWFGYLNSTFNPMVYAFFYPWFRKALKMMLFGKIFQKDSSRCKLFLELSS
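Test system: RD-HGA16 CHO cells with stable hTAAR1 and Gα16 / Probe or stimulus: EC80 β-phenethylamine stimulus / Times: seeding 17-24 h prior, 75-min 37 °C, 30-min RT dye loading / Detection: Fluo-8 calcium-sensitive fluorescence / Read-out basis: % inhibition scaled between DMSO and EC80 PEA controls / Repeats: singlicate, one well per test compound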
TAAR1 ag – agonists of human TAAR1. Q96RJ0. CHO RD-HGA16 TAAR1, Fluo-8 calcium fluorescence; vehicle wells 0%, saturating PEA agonist 100%. activation, % at 3 µM. actives 0.99% (n = 360,000);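 active = activation above the mean activation of all test compounds in the run plus 3 SD, cut at about 38% in these data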
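System: CHO-derived RD-HGA16 cells with stable Gα16 and human TAAR1 / Times: 17-24 h plating, Fluo-8 75 min 37 °C, 30 min RT / Technique: calcium-sensitive Fluo-8 signal, excitation 470-495, emission 515-575 nm / Measure: % activation relative to PEA EC100 response / Benchmarks: DMSO and PEA EC100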
OX1R antag-2 – human HCRTR1 antagonism. O43613. CHO/OX1R cells, Fluo-8 calcium fluorescence, orexin A. inhibition, % at 5 µM. actives 0.43% (n = 330,000). AID 434989;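 active = inhibition above its plate's threshold, mean inhibition of all tested compounds on the plate plus 3 SD, cut at about 37% in these data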
A number is an active result; – = inactive; · = no result given. Shown are actives, neighbours in structure and some others; about 4.2% of the full set was active somewhere.

SMILES | GalR3 antagonist | OX1R antag-1 | CHO parental Ca | TAAR1 antagonist | TAAR1 ag | OX1R antag-2
CCN(CC(=O)Nc1c(F)cccc1F)C(=O)C(C)SCc1nc2sc(C)c(C)c2c(=O)[nH]1 (stereo unspecified) | – | 67 | – | – | – | –
CSCCC(NS(=O)(=O)c1ccc(Cl)cc1)C(=O)OCc1cccc(Cl)c1 (stereo unspecified) | – | – | 41 | – | – | –
CSCCC(NS(=O)(=O)c1ccc(Cl)cc1)C(=O)OCc1c(Cl)cccc1Cl (stereo unspecified) | – | 66 | – | – | – | –
COc1cc(/C=N/NC(=O)Cc2ccccc2)cc([N+](=O)[O-])c1O | – | 53.7 | – | – | – | –
COc1ccccc1-c1nnc(-c2ccc(N3CCOCC3)cc2)o1 | – | 75 | – | – | – | –
COc1ccc(CCN(C)C(=O)c2cc(=O)c3ccccc3o2)cc1OC | – | – | – | – | – | –
CCC(C)N(C(=O)COc1ccc(Br)cc1C=O)C1CCS(=O)(=O)C1 (stereo unspecified) | – | – | – | – | – | –
Cc1cccc(CS(=O)(=O)c2ncc(Cl)c(C(=O)Nc3c(C)cccc3C)n2)c1 | – | 89 | – | – | – | 77
O=C(Nc1ccccc1N1CCN(C(=O)c2ccccc2)CC1)c1ccc([N+](=O)[O-])o1 | – | · | · | 55 | – | ·
Cc1c(C)c2ccc(OC(C)C(=O)NCc3ccccn3)cc2oc1=O (stereo unspecified) | – | – | – | – | – | –
COc1ccccc1NC(=O)c1ccc(NC(=O)COC(=O)C(C)C)cc1 | – | – | – | – | – | –
COC(=O)CSc1nc(-c2cccs2)ccc1C#N | – | 68 | – | – | – | –
O=C(O)c1c2c(nc3ccccc13)/C(=C/c1ccc(OC(F)F)cc1)CCC2 | – | – | – | – | – | –
Cc1cccc(C)c1N=Nc1c(C)cc(O)cc1C | – | – | 60 | – | – | –
O=C(c1oc(=O)c2ccccc2c1-c1ccccc1)N1CCOCC1 | – | – | – | – | – | –
Cc1c(C(=O)NCc2cccc(C(F)(F)F)c2)sc(=O)n1Cc1cccc(F)c1 | – | · | · | – | – | ·
CN(CC(=O)Nc1ccc(F)c(F)c1F)C(=O)C1CCCCC1 | – | – | – | – | – | –
CCn1c(NCc2ccccn2)nc2c1c(=O)n(C)c(=O)n2C | – | – | – | – | – | –
CCn1cc([N+](=O)[O-])c(C(=O)Nc2ccc(Br)cn2)n1 | – | – | – | – | – | –
CC[C@H](C)[C@@H]1NC(=O)c2cc([N+](=O)[O-])cc(F)c2OCC[C@@H](C(N)=O)NC(=O)[C@H](CCCCN)NC1=O | – | – | – | – | – | –
O=C(NCc1ccco1)c1cc([N+](=O)[O-])ccc1Cl | – | – | – | – | – | –
COc1cc2[nH]c(=O)n3nc(-c4ccccc4)nc3c2cc1OC | · | 37 | – | · | · | –
CC1(C(=O)Nc2ccc3[nH]ncc3c2)CCN1C(=O)Cc1ccc(-c2ccccc2)cc1 (stereo unspecified) | – | · | · | 50 | – | ·
CCOc1ccc(OCCCC(=O)Nc2cc(Cl)ccc2-n2cncn2)cc1 | – | – | – | 58 | – | –
Cc1c(Br)c([N+](=O)[O-])nn1C(C)C(=O)NCc1ccco1 (stereo unspecified) | – | – | – | – | – | –
SMILES | GalR3 antagonist | OX1R antag-1 | CHO parental Ca | TAAR1 antagonist | TAAR1 ag | OX1R antag-2
CCCN1CCC(=NNc2ccc(S(=O)(=O)N(CC)CC)cc2[N+](=O)[O-])CC1 | – | – | – | – | – | –
CN(CC(=O)NCc1ccc(F)cc1)CC(=O)Nc1ccc(Cl)c(C(F)(F)F)c1 | – | – | 67 | – | – | 57
CC1CCCCC1NC(=O)COC(=O)c1ccc2c(c1Cl)C(=O)c1ccccc1C2=O (stereo unspecified) | – | – | – | – | – | –
O=C(CCCN1C(=O)/C(=C/c2cccs2)SC1=S)Nc1ccc(C(=O)O)cc1 | – | – | – | – | – | –
c1ccc2c(c1)CCN(c1ncnc3c1[nH]c1ccccc13)C2 | – | 80.5 | 66.3 | 58.2 | – | 80.4
CCCOc1ccc(-c2c(C(=O)N/N=C/c3ccsc3)nnn2-c2nonc2N)cc1 | – | – | – | – | – | –
C=CC[C@@H](Cc1ccc(F)cc1)C(=O)OC[C@@H]1CCCN1C(=O)[C@H](CC=C)CC(=O)N[C@H](CO)Cc1ccccc1 | – | 64 | – | – | – | 101
COc1cc(NS(=O)(=O)c2ccc(Nc3nc(-c4ccccc4)cs3)cc2)nc(OC)n1 | – | – | – | – | – | –
COc1ccc(C)cc1NCc1cc(=O)oc2cc(-c3ccccc3)c(O)cc12 | – | – | – | – | – | –
Cc1cc2c(NCc3ccccc3)ncnc2s1 | – | – | 32 | – | – | –
Cc1cc(=O)oc2c3c(cc(OCC(=O)NCc4cccnc4)c12)OC(C)(C)CC3 | – | – | – | – | – | –
COc1ccc(C2=Nc3ccccc3NC(=O)C2N(CCc2ccccc2)C(=O)c2cccs2)cc1 (stereo unspecified) | – | · | · | – | 44.0 | ·
CCc1ccc(-c2cc(C)no2)cc1S(=O)(=O)N1CC(=O)Nc2ccccc21 | – | – | – | – | – | –
O=C(NC(NC(=S)Nc1ccc(Cl)cc1Cl)C(Cl)(Cl)Cl)c1cccc([N+](=O)[O-])c1 (stereo unspecified) | – | – | 40.9 | – | – | 42.2
N#C/C(=C(/O)c1ccc2c(c1)OCO2)c1nc2cc(C(F)(F)F)ccc2s1 | – | 58 | – | – | – | –
O=C(NC(=S)N1CCN(c2ccc([N+](=O)[O-])cc2)CC1)c1ccc(F)cc1 | – | 56 | – | – | – | –
C[C@@H]1CC=C[C@H]2[C@H]1C(=O)N(Cc1ccccc1)[C@H]2c1ccc2ccccc2c1Br | – | · | · | – | – | ·
Cc1ccc(NC(=O)CN2CCN(C)CC2)cc1S(=O)(=O)N1CCOCC1 | – | – | – | – | – | –
COc1cc(C(=O)Nc2nccs2)ccc1OCc1c(C)noc1C | – | – | – | – | – | –
COc1cc(OC)cc(-c2c(-c3cccs3)c3cc(Br)ccc3n2C)c1 | – | – | – | – | – | –
O=c1nc2n(c3ccc([N+](=O)[O-])cc13)CCCCC2 | – | 59 | – | – | – | –
CC(C)Nc1nc(NC(C)C)nc(SCC(N)=O)n1 | – | – | – | – | – | –
CC(C)(C)c1nc(SCC(=O)Nc2ccc(N3CCOCC3)cc2)c2ccccc2n1 | – | – | – | – | – | –
O=C(Nc1cccc2cccnc12)c1ccccc1Cl | – | – | – | – | – | –
Cc1ccc2cccc(NC(=S)NC(=O)c3ccn(C)n3)c2n1 | – | 65 | – | – | – | –
Cc1ccc(-n2nnnc2SCC(=O)NC(C(=O)O)(c2ccccc2)c2ccccc2)cc1C | – | 57 | – | – | – | –
CN(CC(=O)Nc1ccc(Cl)cc1)C(=O)c1cccc(S(=O)(=O)N2CCN(Cc3ccccc3)CC2)c1 | – | – | 37 | 50 | – | –
Cc1cccc(OCC(=O)NCC(=O)N/N=C/c2c(C)[nH]c3ccccc23)c1 | – | – | – | 52 | – | –
